# Results published in ChEMBL document CHEMBL2040780, “Antiarrhythmic properties of phenylpiperazine derivatives of phenytoin with α₁-adrenoceptor affinities” (Bioorg Med Chem, 2012).
# Activity calls are given as the source filed them.
# Experiments:
# Rattus norvegicus [1] = assay: Cardiotoxicity in Wistar rat assessed as effect on P-Q interval at 10 mg/kg, iv after 15 mins; type: toxicity, organism-based; design: dose 10 mg/kg, route intravenous; conditions: in vivo, 0.25 h
# Procedure, shortened: (§1)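 Male Wistar rats (180–250 g), anaesthetised with thiopental 60 mg/kg ip. Standard lead II ECG recorded at 50 mm/s just before dosing and at 1, 5 and 15 min after. Heart rate and P–Q, Q–T and QRS intervals were read. n=6 per group, mean ± SEM, one-way ANOVA.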
# Rattus norvegicus [2] = assay: Antiarrhythmic activity in iv dosed Wistar rat assessed as protection against barium chloride-induced extrasystoles administered 15 mins prior to barium chloride-challenge; type: functional; conditions: Heart
# Procedure, shortened: (§2)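 Szekeres model in male Wistar rats. Activity is gradual disappearance of arrhythmia with restored sinus rhythm; protection against disturbances and death scored. Groups of 6 animals.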
# Rattus norvegicus [3] = assay: Cardiotoxicity in Wistar rat assessed as effect on QRS interval at 10 mg/kg, iv after 15 mins; type: toxicity, organism-based; design: dose 10 mg/kg, route intravenous; conditions: in vivo, 0.25 h; procedure, shortened: as §1
# Rattus norvegicus [4] = assay: Antiarrhythmic activity in Wistar rat assessed as effect on heart beat at 10 mg/kg, iv after 15 mins; type: functional; procedure, shortened: as §1
# Rattus norvegicus [5] = assay: Antiarrhythmic activity in Wistar rat assessed as protection against adrenaline-induced bigeminy at 2.5 to 10 mg/kg, iv administered 15 mins prior to adrenaline-challenge; type: functional, organism-based; conditions: Heart
# Procedure, shortened: (§3)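 Szekeres model in male Wistar rats anaesthetised with thiopental (60 mg/kg ip). Test compound given iv in water (2.5–10 mg/kg) 15 min before adrenaline 20 µg/kg iv. Scored for extrasystoles, bigeminy and mortality; activity means no premature beats and inhibited arrhythmia versus controls.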
# Rattus norvegicus [6] = assay: Hypotensive activity in normotensive Wistar rat assessed as decrease in diastolic blood pressure at 2.5 to 10 mg/kg, iv after 1 min measured up to 60 mins; type: organism-based, Artery; design: dose 2.5-10 mg/kg, route intravenous; conditions: in vivo
# Procedure, shortened: (§4)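 Right carotid artery cannulated with heparin-saline-filled tubing for blood pressure recording. After 5 min stabilisation, compound injected iv into the caudal vein (2.5–10 mg/kg, 1 ml/kg). Systolic and diastolic pressure followed for 60 min. n=6 per group, mean ± SEM, one-way ANOVA.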
# Rattus norvegicus [7] = assay: Cardiotoxicity in Wistar rat assessed as effect on Q-T interval at 10 mg/kg, iv after 15 mins; type: toxicity, organism-based; design: dose 10 mg/kg, route intravenous; conditions: in vivo, 0.25 h; procedure, shortened: as §1
# Rattus norvegicus [8] = assay: Antiarrhythmic activity in Wistar rat assessed as effect on heart beat at 10 mg/kg, iv after 1 min; type: functional; procedure, shortened: as §1
# Rattus norvegicus [9] = assay: Hypotensive activity in normotensive Wistar rat assessed as decrease in diastolic blood pressure at 2.5 to 10 mg/kg, iv at 1 min; type: organism-based, Artery; design: dose 2.5-10 mg/kg, route intravenous; conditions: in vivo; procedure, shortened: as §4
# Rattus norvegicus [10] = assay: Antiarrhythmic activity in Wistar rat assessed as effect on heart beat at 10 mg/kg, iv after 5 mins; type: functional; procedure, shortened: as §1
# Rattus norvegicus [11] = assay: Antiarrhythmic activity in Wistar rat assessed as protection against adrenaline-induced extrasystoles at 2.5 to 10 mg/kg, iv administered 15 mins prior to adrenaline-challenge; type: functional, organism-based; conditions: Heart; procedure, shortened: as §3
# Rattus norvegicus [12] = assay: Cardiotoxicity in Wistar rat assessed as effect on P-Q interval at 10 mg/kg, iv after 5 mins; type: toxicity, organism-based; design: dose 10 mg/kg, route intravenous; conditions: in vivo; procedure, shortened: as §1
# Rattus norvegicus [13] = assay: Hypotensive activity in normotensive Wistar rat assessed as decrease in systolic blood pressure at 2.5 to 10 mg/kg, iv after 1 min measured up to 60 mins; type: organism-based, Artery; design: dose 2.5-10 mg/kg, route intravenous; conditions: in vivo; procedure, shortened: as §4
# Rattus norvegicus [14] = assay: Cardiotoxicity in Wistar rat assessed as effect on QRS interval at 10 mg/kg, iv after 5 mins; type: toxicity, organism-based; design: dose 10 mg/kg, route intravenous; conditions: in vivo; procedure, shortened: as §1
# Rattus norvegicus [15] = assay: Hypotensive activity in normotensive Wistar rat assessed as decrease in systolic blood pressure at 2.5 to 10 mg/kg, iv at 1 min; type: organism-based, Artery; design: dose 2.5-10 mg/kg, route intravenous; conditions: in vivo; procedure, shortened: as §4
# Rattus norvegicus [16] = assay: Antiarrhythmic activity in iv dosed Wistar rat assessed as protection against adrenaline-induced arrhythmia administered 15 mins prior to adrenaline-challenge; type: functional; conditions: Heart; procedure, shortened: as §3
# Rattus norvegicus [17] = assay: Antiarrhythmic activity in iv dosed barium chloride-induced Wistar rat arrhythmia model assessed as protection against mortality administered 15 mins prior to barium chloride-challenge; type: functional; conditions: Heart
# Procedure, shortened: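 Male Wistar rats (180–250 g), groups of 6. Activity criterion: gradual disappearance of arrhythmia and restoration of sinus rhythm; protection against heart disturbances and death scored.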
# Rattus norvegicus [18] = assay: Antiarrhythmic activity in dosed Wistar rat assessed as protection against barium chloride-induced fibrillation administered 15 mins prior to barium chloride-challenge; type: functional; conditions: Heart; procedure, shortened: as §2
# Rattus norvegicus [19] = assay: Cardiotoxicity in Wistar rat assessed as effect on Q-T interval at 10 mg/kg, iv after 1 min; type: toxicity, organism-based; design: dose 10 mg/kg, route intravenous; conditions: in vivo; procedure, shortened: as §1
# Rattus norvegicus [20] = assay: Cardiotoxicity in Wistar rat assessed as effect on Q-T interval at 10 mg/kg, iv after 5 mins; type: toxicity, organism-based; design: dose 10 mg/kg, route intravenous; conditions: in vivo; procedure, shortened: as §1
# Rattus norvegicus [21] = assay: Cardiotoxicity in Wistar rat assessed as effect on P-Q interval at 10 mg/kg, iv after 1 min; type: toxicity, organism-based; design: dose 10 mg/kg, route intravenous; conditions: in vivo; procedure, shortened: as §1
# Rattus norvegicus [22] = assay: Cardiotoxicity in Wistar rat assessed as effect on QRS interval at 10 mg/kg, iv after 1 min; type: toxicity, organism-based; design: dose 10 mg/kg, route intravenous; conditions: in vivo; procedure, shortened: as §1
# Rattus norvegicus [23] = assay: Antiarrhythmic activity in barium chloride-induced Wistar rat arrhythmia model assessed as protection against mortality at 2.5 to 10 mg/kg, iv administered 15 mins prior to barium chloride-challenge; type: functional, organism-based; conditions: Heart; procedure, shortened: as §2
# Rattus norvegicus [24] = assay: Cardiotoxicity in Wistar rat assessed as effect on QRS interval at 5 mg/kg, iv after 5 mins; type: toxicity, organism-based; design: dose 5 mg/kg, route intravenous; conditions: in vivo
# Procedure, shortened: as §1, with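 “ip. Compound given iv in water at 10 mg/kg, or at a lower starting dose of 5 or 2.5 mg/kg.” for “ip.”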
# Rattus norvegicus [25] = assay: Cardiotoxicity in Wistar rat assessed as effect on Q-T interval at 5 mg/kg, iv after 5 mins; type: toxicity, organism-based; design: dose 5 mg/kg, route intravenous; conditions: in vivo
# Procedure, shortened: as §1, with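 “ip. Compound given iv in water at 10 mg/kg, or at a lower starting dose of 5 or 2.5 mg/kg.” for “ip.”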
# Rattus norvegicus [26] = assay: Cardiotoxicity in Wistar rat assessed as effect on QRS interval at 5 mg/kg, iv after 15 mins; type: toxicity, organism-based; design: dose 5 mg/kg, route intravenous; conditions: in vivo, 0.25 h
# Procedure, shortened: as §1, with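 “ip. Compound given iv in water at 10 mg/kg, or at a lower starting dose of 5 or 2.5 mg/kg.” for “ip.”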
# Rattus norvegicus [27] = assay: Antiarrhythmic activity in Wistar rat assessed as effect on heart beat at 5 mg/kg, iv after 5 mins; type: functional
# Procedure, shortened: as §1, with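 “ip. Compound given iv in water at 10 mg/kg, or at a lower starting dose of 5 or 2.5 mg/kg.” for “ip.”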
# Rattus norvegicus [28] = assay: Cardiotoxicity in Wistar rat assessed as effect on P-Q interval at 5 mg/kg, iv after 15 mins; type: toxicity, organism-based; design: dose 5 mg/kg, route intravenous; conditions: in vivo, 0.25 h
# Procedure, shortened: as §1, with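 “ip. Compound given iv in water at 10 mg/kg, or at a lower starting dose of 5 or 2.5 mg/kg.” for “ip.”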
# Rattus norvegicus [29] = assay: Cardiotoxicity in Wistar rat assessed as effect on Q-T interval at 5 mg/kg, iv after 1 min; type: toxicity, organism-based; design: dose 5 mg/kg, route intravenous; conditions: in vivo
# Procedure, shortened: as §1, with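 “ip. Compound given iv in water at 10 mg/kg, or at a lower starting dose of 5 or 2.5 mg/kg.” for “ip.”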
# Rattus norvegicus [30] = assay: Antiarrhythmic activity in Wistar rat assessed as effect on heart beat at 5 mg/kg, iv after 15 mins; type: functional
# Procedure, shortened: as §1, with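 “ip. Compound given iv in water at 10 mg/kg, or at a lower starting dose of 5 or 2.5 mg/kg.” for “ip.”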
# Rattus norvegicus [31] = assay: Cardiotoxicity in Wistar rat assessed as effect on P-Q interval at 5 mg/kg, iv after 5 mins; type: toxicity, organism-based; design: dose 5 mg/kg, route intravenous; conditions: in vivo
# Procedure, shortened: as §1, with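 “ip. Compound given iv in water at 10 mg/kg, or at a lower starting dose of 5 or 2.5 mg/kg.” for “ip.”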
# Rattus norvegicus [32] = assay: Antiarrhythmic activity in Wistar rat assessed as effect on heart beat at 5 mg/kg, iv after 1 min; type: functional
# Procedure, shortened: as §1, with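 “ip. Compound given iv in water at 10 mg/kg, or at a lower starting dose of 5 or 2.5 mg/kg.” for “ip.”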
# Rattus norvegicus [33] = assay: Cardiotoxicity in Wistar rat assessed as effect on P-Q interval at 5 mg/kg, iv after 1 min; type: toxicity, organism-based; design: dose 5 mg/kg, route intravenous; conditions: in vivo
# Procedure, shortened: as §1, with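 “ip. Compound given iv in water at 10 mg/kg, or at a lower starting dose of 5 or 2.5 mg/kg.” for “ip.”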
# Rattus norvegicus [34] = assay: Cardiotoxicity in Wistar rat assessed as effect on Q-T interval at 5 mg/kg, iv after 15 mins; type: toxicity, organism-based; design: dose 5 mg/kg, route intravenous; conditions: in vivo, 0.25 h
# Procedure, shortened: as §1, with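 “ip. Compound given iv in water at 10 mg/kg, or at a lower starting dose of 5 or 2.5 mg/kg.” for “ip.”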
# Rattus norvegicus [35] = assay: Cardiotoxicity in Wistar rat assessed as effect on QRS interval at 5 mg/kg, iv after 1 min; type: toxicity, organism-based; design: dose 5 mg/kg, route intravenous; conditions: in vivo
# Procedure, shortened: as §1, with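 “ip. Compound given iv in water at 10 mg/kg, or at a lower starting dose of 5 or 2.5 mg/kg.” for “ip.”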
smiles,measurement,setting,value
COC(=O)CN1C(=O)N(CC(O)CN2CCN(c3ccccc3OC)CC2)C(c2ccccc2)(c2ccccc2)C1=O.Cl (racemic),Activity,Rattus norvegicus [1],63 ms
same,Activity,Rattus norvegicus [2],inactive
same,Activity,Rattus norvegicus [3],17 ms
same,Activity,Rattus norvegicus [4],261 min⁻¹
same,Activity,Rattus norvegicus [5],Active
same,Activity,Rattus norvegicus [6],Non-toxic
same,Activity,Rattus norvegicus [7],74 ms
same,Activity,Rattus norvegicus [8],268 min⁻¹
same,Activity,Rattus norvegicus [9],Toxic
same,Activity,Rattus norvegicus [10],262 min⁻¹
same,Activity,Rattus norvegicus [11],Active
same,Activity,Rattus norvegicus [12],63 ms
same,Activity,Rattus norvegicus [13],Non-toxic
same,Activity,Rattus norvegicus [14],18 ms
same,Activity,Rattus norvegicus [15],Toxic
same,ED50,Rattus norvegicus [16],0.69 mg/kg
same,Activity,Rattus norvegicus [17],inactive
same,Activity,Rattus norvegicus [18],inactive
same,Activity,Rattus norvegicus [19],98 ms
same,Activity,Rattus norvegicus [20],76 ms
same,Activity,Rattus norvegicus [21],64 ms
same,Activity,Rattus norvegicus [22],20 ms
CCOC(=O)C(C)N1C(=O)N(CC(O)CN2CCN(c3ccccc3OC)CC2)C(c2ccccc2)(c2ccccc2)C1=O.Cl (racemic),Activity,Rattus norvegicus [5],Active
same,Activity,Rattus norvegicus [11],Active
same,Activity,Rattus norvegicus [23],Active
same,ED50,Rattus norvegicus [16],0.41 mg/kg
COC(=O)CN1C(=O)N(CC(O)CN2CCN(c3ccccc3)CC2)C(c2ccccc2)(c2ccccc2)C1=O.Cl (racemic),Activity,Rattus norvegicus [24],26 ms
same,Activity,Rattus norvegicus [25],81 ms
same,Activity,Rattus norvegicus [26],22 ms
same,Activity,Rattus norvegicus [27],261 min⁻¹
same,Activity,Rattus norvegicus [6],Non-toxic
same,Activity,Rattus norvegicus [9],Toxic
same,Activity,Rattus norvegicus [28],64 ms
same,Activity,Rattus norvegicus [29],97 ms
same,Activity,Rattus norvegicus [30],272 min⁻¹
same,Activity,Rattus norvegicus [13],Non-toxic
same,Activity,Rattus norvegicus [15],Toxic
same,Activity,Rattus norvegicus [31],65.2 ms
same,Activity,Rattus norvegicus [32],246 min⁻¹
same,Activity,Rattus norvegicus [33],72 ms
same,Activity,Rattus norvegicus [34],74 ms
same,Activity,Rattus norvegicus [35],33 ms
